This is a sample that favours compounds with a hit; in the whole collection about 2.1% have one here.
p97 inhibitor: inhibitors of human p97 ATPase. P55072. recombinant p97 ATPase, Kinase-Glo ATP luminescence, 3 h. inhibition, % at 8 µM. 220,000 compounds, 0.42% hits. AID 1481; in the data active = inhibition above about 15%;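 also: 0% = DMSO vehicle and 100% = wells lacking enzyme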
Runt-SMMHC FRET: inhibitors of human RUNX1 Runt domain binding to CBFb-SMMHC; Cerulean-Runt/Venus-CBFb-SMMHC FRET ratio 530/480, 1 h; inhibition, % at 20 µM; 220,000 compounds, 0.74% hits; AID 1434;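 active = mean inhibition across duplicate retests at 20 µM reaching about 50%, limit read from the data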;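 also: 0% = DMSO wells and 100% = wells with excess untagged CBFb-SMMHC; inhibitors lower the FRET ratio by blocking Runt binding to CBFb-SMMHC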
Hck Nef HTS: human Hck-Nef kinase inhibition; P08631; Recombinant Hck-YEEI plus Nef, Z-Lyte FRET kinase assay; inhibition, % at 20 µM; 220,000 compounds, 0.68% hits; AID 463187;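 active = Hck-Nef kinase inhibition above about 50%, limit read from the data; inactive = inhibition below that limit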;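 also: 0% = DMSO with Hck plus Nef and 100% = Hck alone without Nef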
Target sequence (P08631 whole entry, looked up): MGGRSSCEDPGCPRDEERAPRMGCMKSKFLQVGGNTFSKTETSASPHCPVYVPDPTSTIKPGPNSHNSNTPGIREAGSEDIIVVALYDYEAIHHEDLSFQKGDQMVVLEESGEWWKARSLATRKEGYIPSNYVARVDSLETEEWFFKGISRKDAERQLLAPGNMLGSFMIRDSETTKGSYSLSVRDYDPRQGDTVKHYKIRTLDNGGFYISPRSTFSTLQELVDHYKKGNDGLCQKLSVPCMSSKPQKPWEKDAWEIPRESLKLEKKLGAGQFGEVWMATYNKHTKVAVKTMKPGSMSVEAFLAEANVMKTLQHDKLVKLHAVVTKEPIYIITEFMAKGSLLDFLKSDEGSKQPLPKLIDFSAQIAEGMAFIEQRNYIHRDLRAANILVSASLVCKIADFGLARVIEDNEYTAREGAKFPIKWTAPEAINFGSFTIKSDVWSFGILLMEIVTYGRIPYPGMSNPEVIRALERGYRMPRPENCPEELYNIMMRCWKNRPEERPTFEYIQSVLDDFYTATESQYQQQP
RanGTP-Impb inh: inhibitors of RanGTP-importin-beta interaction, primary screen, biochemical, FRET, CFP-Ran, YFP-importin-beta, homogeneous; cell-free CFP-Ran/YFP-importin-beta FRET ratio; 300,000 compounds, 1.1% hits; inhibition, % (no concentration beside the values);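 active = more than half of the replicate wells show a fall in the fluorescence ratio signal beyond about 16%, limit read from the data, passing the limit was not always enough; inconclusive = exactly half of the replicate wells pass the set limit; inactive = fewer than half of replicates pass the limit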;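 also: 0% = DMSO wells and 100% = Ran loaded with GDP instead of GTP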
Runt-CBFb FRET: Runt domain-CBFb interaction inhibition. 220,000 compounds, 0.46% hits. Q01196+Q13951. inhibition, % at 20 µM. Cerulean-Runt/Venus-CBFb FRET ratio 530/480, 1 h. AID 1496;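 active = inhibition over about 50% at 20 µM in the single-dose screen, limit read from the data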;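 also: 0% = DMSO wells and 100% = excess unlabeled CBFb competitor control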
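test system = Cerulean-Runt domain fusion protein, energy donor | probe or stimulus = Venus-CBFb binding partner, 100 nM | incubation = two 1 h room-temperature incubations shielded from light | detection = fluorescence energy transfer, 422 nm excitation, 530/480 nm emission | measure = loss of energy transfer signal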
TbHK1 inh: blocks Trypanosoma brucei hexokinase 1 activity; inhibition, % at 10 µM; AID 1430; recombinant TbHK1, G6PDH-coupled NADH A340; 220,000 compounds, 0.11% hits;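 active = inhibition of 50% or more in the single-dose primary screen; inactive = inhibition below 50%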
p97 confirm: confirmation of human p97 ATPase inhibitors; shares compounds with p97 inhibitor; recombinant p97 ATPase, Kinase-Glo ATP luminescence; inhibition, % at 8 µM; 760 compounds, 44% hits;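 active = percent inhibition of p97 ATPase above a set limit, the primary screen's mean plus 3 SD, cut at about 15% in these data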;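 also: 0% = DMSO wells and 100% = wells lacking p97 protein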
An asterisk follows results filed as active; u = inconclusive; x = not tested or not shown.

SMILES | p97 inhibitor | Runt-SMMHC FRET | Hck Nef HTS | RanGTP-Impb inh | Runt-CBFb FRET | TbHK1 inh | p97 confirm
Cc1sc2nc(CSC(C)C(=O)N3CCOCC3)[nH]c(=O)c2c1C (stereo unspecified) | x | x | x | 1 | x | x | x
CCCCn1c(NCc2ccccc2NS(=O)(=O)c2ccc(C)cc2)nc2ccccc21 | 3 | -1 | 2 | 3 | 0 | 1 | x
Cc1ccc(SC/C(O)=C(\C#N)c2nc3ccccc3s2)cc1 | 21* | -2 | 6 | -6 | 2 | -55 | 39*
CC12CCC(C(=O)NNc3ccccc3)(OC1=O)C2(C)C (stereo unspecified) | -3 | -4 | -1 | 2 | 2 | -1 | x
NS(=O)(=O)c1cnccc1Nc1cccc(F)c1 | x | x | x | 1 | x | x | x
CSc1nsc(SCc2ccc(Cl)cc2)n1 | 26* | -1 | -1 | 0 | -3 | -4 | 0
O=C(N/N=C/c1c(Cl)nc2ccccn2c1=O)c1cccnc1 | 17* | -17 | -5 | 9 | -20 | -22 | 9
CC(=O)Nc1ccc2cc3ccc(NC(C)=O)cc3nc2c1 | 34* | x | -31 | 37* | 15 | -14 | 24*
Cc1nnsc1Sc1cccc(C(F)(F)F)c1 | 16* | 2 | 1 | u | 1 | 3 | 1
CC(=O)Nc1ccc(NC(=O)C(C)OC(=O)CCC2CCCC2)cc1 (stereo unspecified) | x | x | x | -5 | x | x | x
Cc1ccc(S(=O)(=O)N(C)CC(=O)N2CCOCC2)cc1 | 2 | -2 | 7 | 2 | 2 | -1 | x
C(=N\Nc1nc2ccccc2[nH]1)/c1c[nH]c2ccccc12 | 15* | 4 | 1 | 3 | 3 | -28 | 8
O=C(O)CCCN1C(=O)C2C3CC(C2C1=O)C1C(c2ccccc2)c2sc(=O)[nH]c2SC31 (stereo unspecified) | 2 | 15 | -76 | 8 | 14 | 1 | x
CCOC(=O)C1=C(N)N2C(=O)CSC2=C(C(=O)OC)C1 | -1 | -6 | -1 | -4 | -1 | -18 | x
Cc1ccc(Nc2nc(N)nc(CCl)n2)cc1 | 3 | 2 | -2 | 1 | 1 | 0 | x
CCn1c2ccccc2c2cc(NC(=O)CSc3nccc(=O)[nH]3)ccc21 | 20* | -4 | 25 | 1 | -4 | -9 | 29*
COc1ccccc1C(=O)NCC(=O)N/N=C/c1ccncc1 | 16* | 0 | 12 | -2 | 4 | 8 | 1
COc1cc2c(cc1NC(=O)CSc1nnc(Cc3cccs3)n1C)oc1ccccc12 | 22* | 2 | 12 | 0 | -4 | -26 | 17*
CCN(C(=O)c1coc(=O)c(Br)c1)c1ccc2c(c1)OCO2 | 5 | -29 | 12 | -11 | -11 | -28 | x
CC(C)(C)OC(=O)N1CCC(c2c(C(=O)NCC3CCN(C4CCCC4)C3)cnn2-c2ccccc2Cl)CC1 (stereo unspecified) | x | x | x | 3 | x | x | x
N#C/C(=C\c1c(N2CCN(c3ccccc3)CC2)nc2ccccn2c1=O)S(=O)(=O)c1ccccc1 | x | x | x | -3 | x | x | x
O=C(O)COc1ccccc1/C=C1\SC(=Nc2ccc(F)cc2)N(c2ccc(F)cc2)C1=O | -7 | -4 | -4 | -4 | -2 | -18 | x
CC(C)c1ccc(NC(=O)N2CCC(c3nc4ccccc4o3)CC2)cc1 | -1 | 7 | 2 | 0 | 0 | -2 | x
O=C(N/N=C/c1c[nH]c2ccc(Br)cc12)c1ccc2c(c1)OCO2 | 16* | 2 | 38 | -3 | 0 | -23 | 12
CSc1c(CC(=O)NCCO)n(C)c2ccccc12 | 17* | 1 | 1 | -3 | 0 | 0 | 0
SMILES | p97 inhibitor | Runt-SMMHC FRET | Hck Nef HTS | RanGTP-Impb inh | Runt-CBFb FRET | TbHK1 inh | p97 confirm
COc1ccc(-c2cc(CNC(=O)CN(C)Cc3ccccc3)on2)cc1 | 8 | 2 | -1 | -2 | -2 | -2 | x
Cc1cc(N/N=C/c2ccc(O)cc2O)nc(N2CCOCC2)n1 | 15* | 6 | 13 | 2 | 5 | -99 | 17*
CCCN(CCC)CCCNC(=O)c1nn(-c2cccc(OC)c2)c(=O)c2ccccc12 | 0 | 0 | -3 | -1 | -2 | 0 | x
CCOC(=O)N1CCC(NC(=O)CCc2c(C)nc3c(c(C)nn3C(C)(C)C)c2C)CC1 | 1 | 2 | 1 | -11 | -6 | -5 | x
COc1ccc(OC)c(NC(=O)CSc2nnc(CNC(=O)c3cc(OC)c(OC)c(OC)c3)o2)c1 | x | x | x | 0 | x | x | x
CCn1c2ccccc2c2cc(NC(=O)CSc3nnc(-c4cccc(C)c4)o3)ccc21 | 15* | 1 | -1 | -2 | 1 | -13 | 24*
CCOC(=O)C1CCN(S(=O)(=O)CCNC(=O)c2cccc(OC)c2)CC1 | x | x | x | 1 | x | x | x
O=C(NCC1CCCO1)c1ccc(OC2CCN(C(=O)C3CC3)CC2)cc1 (stereo unspecified) | 4 | 0 | 6 | 3 | -1 | -4 | x
Cc1snc(SCc2ccc(Cl)cc2)c1C#N | x | x | x | 0 | x | x | x
Cc1[nH][nH]c(=O)c1C(c1ccc(-c2ccc(C(=O)O)cc2)o1)c1c(C)[nH][nH]c1=O | 25* | 13 | 26 | x | 18 | -3 | 10
COc1ccc2nc(C(C)O)[nH]c2c1 (stereo unspecified) | 7 | -6 | 0 | 6 | 1 | 1 | x
CCC(=O)Nc1cccc(-c2cn3ccsc3n2)c1 | 15* | 3 | 0 | -2 | -1 | -7 | 10
N#C/C(=C(/O)CCl)c1nc(-c2ccccc2)cs1 | 40* | -2 | -11 | u | 6 | -21 | 38*
Fc1ccc(Nc2nc(NCc3ccco3)c3ccccc3n2)cc1 | 27* | 0 | -10 | -2 | 0 | -11 | 34*
O=C1NC(=O)/C(=C/c2cccc(O)c2)N1 | 19* | -6 | 2 | 7 | 5 | -43 | 14
O=[N+]([O-])c1c(-c2cn[nH]c2)n[nH]c1-c1cn[nH]c1 | 25* | 1 | 46 | -1 | 0 | -14 | 36*
Cc1ccc(S(=O)(=O)N2CCOCC2)cc1C(=O)Nc1ccc(-c2cn3ccsc3n2)cc1 | 17* | -4 | -5 | 0 | 1 | -8 | 21*
